According to ChEMBL document CHEMBL3352730, “Synthesis and effects on cell viability of flavonols and 3-methyl ether derivatives on human leukemia cells” (Eur J Med Chem, 2014):
Calls of active or inactive are those of the source. No cut-off for these calls is given here.

Experiments:
MOLT-3 [1] = experiment: Induction of apoptosis in human MOLT3 cells assessed as pro-caspase-8 cleavage by Western blotting method; type: functional, cell-based
How it was run: (§1)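 Cells were exposed to a range of compound concentrations and harvested at 24 h. Lysates were immunoblotted for caspase proforms and cleaved forms, and for Bcl-2 family proteins.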

HL-60 [2] = experiment: Induction of cell cycle arrest in human HL60 cells assessed as accumulation at subG1 phase at 1 uM after 12 hrs by propidium iodide staining based flow cytometry (reference value: 6.1 +/- 0.5%); type: functional
HL-60 [3] = experiment: Induction of cell cycle arrest in human HL60 cells assessed as accumulation at S phase at 3 uM after 12 hrs by propidium iodide staining based flow cytometry (reference value: 14.7 +/- 0.3%); type: functional
U-937 [4] = experiment: Induction of cell cycle arrest in human U937 cells assessed as accumulation at G2/M phase at 10 uM after 48 hrs by propidium iodide staining based flow cytometry (reference value: 19.1 +/- 1.1%); type: functional
U-937 [5] = experiment: Induction of cell cycle arrest in human U937 cells assessed as accumulation at G2/M phase at 3 uM after 12 hrs by propidium iodide staining based flow cytometry (reference value: 24.2 +/- 1.2%); type: functional
HL-60 [6] = experiment: Induction of cell cycle arrest in human HL60 cells assessed as accumulation at G2/M phase at 1 uM after 48 hrs by propidium iodide staining based flow cytometry (reference value: 17.9 +/- 0.7%); type: functional
U-937 [7] = experiment: Induction of cell cycle arrest in human U937 cells assessed as accumulation at subG1 phase at 10 uM after 48 hrs by propidium iodide staining based flow cytometry (reference value: 6.7 +/- 0.3%); type: functional
HL-60 [8] = experiment: Induction of cell cycle arrest in human HL60 cells assessed as accumulation at G1 phase at 3 uM after 24 hrs by propidium iodide staining based flow cytometry (reference value: 53 +/- 1.1%); type: functional
U-937 [9] = experiment: Induction of apoptosis in human U937 cells assessed as pro-caspase-9 cleavage by Western blotting method; type: functional, cell-based
How it was run: (§2)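 U937 cells exposed to increasing concentrations of the flavonol and harvested at 24 h. Lysates were immunoblotted with antibodies that detect both the pro-caspases and their cleaved forms.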

HL-60 [10] = experiment: Induction of cell cycle arrest in human HL60 cells assessed as accumulation at S phase at 10 uM after 48 hrs by propidium iodide staining based flow cytometry (reference value: 15.3 +/- 0.1%); type: functional
U-937 [11] = experiment: Cytotoxicity against human U937 cells at 30 uM in presence of 0.5 ug/mL TRAIL incubated simultaneously with drug for 48 hrs by MTT assay; type: functional, cell-based
How it was run: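 U937 cells, MTT viability read-out. One arm received TRAIL at 0.5 µg/mL together with compound at 30 µM for 48 h. The other arm had compound for 24 h, then TRAIL for 24 h. Three independent experiments, each in triplicate.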

HL-60 [12] = experiment: Induction of cell cycle arrest in human HL60 cells assessed as accumulation at G1 phase at 1 uM after 12 hrs by propidium iodide staining based flow cytometry (reference value: 57.2 +/- 0.9%); type: functional
HL-60 [13] = experiment: Induction of cell cycle arrest in human HL60 cells assessed as accumulation at S phase at 3 uM after 48 hrs by propidium iodide staining based flow cytometry (reference value: 15.3 +/- 0.1%); type: functional
HL-60 [14] = experiment: Induction of cell cycle arrest in human HL60 cells assessed as accumulation at G1 phase at 3 uM after 12 hrs by propidium iodide staining based flow cytometry (reference value: 57.2 +/- 0.9%); type: functional
[15] = Cytotoxicity against human HL60/MX1 cells after 72 hrs by MTT assay; type: functional, cell-based; details: HL60/MX1, 72 h
How it was run: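 MTT colorimetric assay with 72 h continuous exposure. IC50 was fitted per experiment by non-linear regression. Values are means with SE from at least three independent experiments, each run in triplicate.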

U-937 [16] = experiment: Induction of cell cycle arrest in human U937 cells assessed as accumulation at S phase at 10 uM after 12 hrs by propidium iodide staining based flow cytometry (reference value: 20.5 +/- 0.8%); type: functional
HL-60 [17] = experiment: Induction of apoptosis in human HL60 cells assessed as DNA fragmentation at 30 uM after 24 hrs by ethidium bromide staining based agarose gel electrophoresis method; type: functional, cell-based
How it was run: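 HL-60 cells were treated for 24 h. Genomic DNA was extracted, run on an agarose gel, stained with ethidium bromide and viewed under UV.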

U-937 [18] = experiment: Induction of cell cycle arrest in human U937 cells assessed as accumulation at G2/M phase at 10 uM after 12 hrs by propidium iodide staining based flow cytometry (reference value: 24.2 +/- 1.2%); type: functional
HL-60 [19] = experiment: Induction of apoptosis in human HL60 cells in presence of p38MAPK inhibitor SB203580 after 24 hrs by propidium iodide staining based flow cytometry; type: functional, cell-based
MOLT-3 [20] = experiment: Reduction in Bid expression in human MOLT3 cells by Western blotting method; type: functional, cell-based
How it was run: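 Cells (HL-60, Molt-3 or U937) were incubated with increasing concentrations of compound and harvested at 24 h. Cell lysates were then immunoblotted for Bid and other Bcl-2 family members.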

HL-60 [21] = experiment: Induction of cell cycle arrest in human HL60 cells assessed as accumulation at S phase at 1 uM after 48 hrs by propidium iodide staining based flow cytometry (reference value: 15.3 +/- 0.1%); type: functional
U-937 [22] = experiment: Induction of apoptosis in human U937 cells assessed as pro-caspase-6 cleavage by Western blotting method; type: functional, cell-based; how it was run: as §1
U-937 [23] = experiment: Induction of apoptosis in human U937 cells assessed as pro-caspase-7 cleavage by Western blotting method; type: functional, cell-based; how it was run: as §2
HL-60 [24] = experiment: Induction of apoptosis in human HL60 cells assessed as increase in caspase 9 activity using LEHD-pNA substrate at 10 uM after 24 hrs; type: functional
How it was run: (§3)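 Cells were given 10 µM for 24 h. Lysates were assayed for cleavage of DEVD-pNA (caspase-3/7), IETD-pNA (caspase-8) and LEHD-pNA (caspase-9). Results are expressed as fold over control, from three independent experiments in triplicate.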

HL-60 [25] = experiment: Induction of apoptosis in human HL60 cells in presence of 10 uM MEK1/2 inhibitor U0126 after 24 hrs by propidium iodide staining based flow cytometry; type: functional
U-937 [26] = experiment: Induction of cell cycle arrest in human U937 cells assessed as accumulation at G2/M phase at 3 uM after 48 hrs by propidium iodide staining based flow cytometry (reference value: 19.1 +/- 1.1%); type: functional
HL-60 [27] = experiment: Induction of cell cycle arrest in human HL60 cells assessed as accumulation at G2/M phase at 10 uM after 48 hrs by propidium iodide staining based flow cytometry (reference value: 17.9 +/- 0.7%); type: functional
U-937 [28] = experiment: Induction of apoptosis in human U937 cells assessed as increase in caspase 3/7 activity using DEVD-pNA substrate at 10 uM after 24 hrs; type: functional, cell-based; how it was run: as §3
U-937 [29] = experiment: Induction of cell cycle arrest in human U937 cells assessed as accumulation at G1 phase at 1 uM after 24 hrs by propidium iodide staining based flow cytometry (reference value: 49.8 +/- 1.5%); type: functional
HL-60 [30] = experiment: Induction of cell cycle arrest in human HL60 cells assessed as accumulation at S phase at 10 uM after 24 hrs by propidium iodide staining based flow cytometry (reference value: 17.9 +/- 0.6%); type: functional

Q: With O=c1c(O)c(-c2ccc(Br)cc2)oc2ccccc12 as the compound, how does the Activity (MOLT-3 [1]) read?
A: Active

Q: And the Activity (HL-60 [2])?
A: 5.6%

Q: And the Activity (HL-60 [3])?
A: 14.8%

Q: What about the Activity (U-937 [4]) of the same compound?
A: 7%

Q: What about the Activity (U-937 [5]) of the same compound?
A: 23.9%

Q: What about the Activity (HL-60 [6]) of the same compound?
A: 20.8%

Q: What about the Activity (U-937 [7]) of the same compound?
A: 45.7%

Q: And the Activity (HL-60 [8])?
A: 50.1%

Q: And the Activity (U-937 [9])?
A: Active

Q: And the Activity (HL-60 [10])?
A: 7.3%

Q: What about the Activity (U-937 [11]) of the same compound?
A: Active

Q: And the Activity (HL-60 [12])?
A: 56.2%

Q: What about the Activity (HL-60 [13]) of the same compound?
A: 22.1%

Q: What about the Activity (HL-60 [14]) of the same compound?
A: 56.7%

Q: And the IC50 [15]?
A: 6.5 µM

Q: And the Activity (U-937 [16])?
A: 24.9%

Q: And the Activity (HL-60 [17])?
A: Active

Q: What about the Activity (U-937 [18]) of the same compound?
A: 19.6%

Q: What about the Activity (HL-60 [19]) of the same compound?
A: Active

Q: And the Activity (MOLT-3 [20])?
A: Active

Q: What about the Activity (HL-60 [21]) of the same compound?
A: 15.5%

Q: And the Activity (U-937 [22])?
A: Active

Q: What about the Activity (U-937 [23]) of the same compound?
A: Active

Q: What about the “fold change (FC)” value (HL-60 [24]) of the same compound?
A: 1.8

Q: And the “fold change (FC)” value (HL-60 [25])?
A: 2

Q: And the Activity (U-937 [26])?
A: 19%

Q: What about the Activity (HL-60 [27]) of the same compound?
A: 5.5%

Q: What about the Activity (U-937 [28]) of the same compound?
A: Active

Q: What about the Activity (U-937 [29]) of the same compound?
A: 47.4%

Q: What about the Activity (HL-60 [30]) of the same compound?
A: 24.1%
